# Laboratory results taken from ChEMBL document CHEMBL1143448, “1,8-Naphthyridin-4-one derivatives as new ligands of A2A adenosine receptors” (Bioorg Med Chem Lett, 2005).
# Tests used:
# [1] = target: T1, Adenosine receptor A1 (Bos taurus, UniProt P28190); assay: Inhibition of [3H]CHA binding to adenosine A1 receptor of bovine brain cortical membrane
# T1 sequence (P28190 whole entry): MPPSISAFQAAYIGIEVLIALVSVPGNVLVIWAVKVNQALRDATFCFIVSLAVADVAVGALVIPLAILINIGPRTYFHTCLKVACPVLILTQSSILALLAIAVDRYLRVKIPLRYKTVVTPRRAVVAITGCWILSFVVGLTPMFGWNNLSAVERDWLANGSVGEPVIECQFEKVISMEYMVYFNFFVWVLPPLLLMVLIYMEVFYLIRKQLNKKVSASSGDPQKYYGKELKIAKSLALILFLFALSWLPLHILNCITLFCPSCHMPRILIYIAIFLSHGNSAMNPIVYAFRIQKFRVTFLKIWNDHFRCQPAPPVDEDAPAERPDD
# How it was run: (§1)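 A1 affinity was taken from displacement of specific [3H]N6-cyclohexyladenosine ([3H]CHA, agonist radioligand) binding in bovine or human cortical membranes. Values are given as Ki in nM ± error.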
# [2] = target: Adenosine receptor A2a (Bos taurus); assay: Inhibition of [3H]CGS-21680 binding to adenosine A2a receptor of bovine striatal membrane
# [3] = target: T2, Adenosine receptor A1 (Homo sapiens, UniProt P30542); assay: Inhibition of [3H]CHA binding to adenosine A1 receptor of human brain cortical membrane; how it was run: as §1
# T2 sequence (P30542 whole entry): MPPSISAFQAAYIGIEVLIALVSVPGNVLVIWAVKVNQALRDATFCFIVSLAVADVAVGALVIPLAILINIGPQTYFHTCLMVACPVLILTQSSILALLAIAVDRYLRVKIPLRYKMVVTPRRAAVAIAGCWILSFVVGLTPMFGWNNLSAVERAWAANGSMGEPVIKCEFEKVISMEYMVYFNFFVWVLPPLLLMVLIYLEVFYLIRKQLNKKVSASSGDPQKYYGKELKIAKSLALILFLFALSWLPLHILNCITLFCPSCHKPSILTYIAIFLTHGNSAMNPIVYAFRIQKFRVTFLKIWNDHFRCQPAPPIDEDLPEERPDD
# [4] = target: Adenosine receptor A2a (Homo sapiens, UniProt P29274); assay: Inhibition of [3H]CGS-21680 binding to adenosine A2a receptor of human striatal membrane
# Sequence of Adenosine receptor A2a (P29274 whole entry): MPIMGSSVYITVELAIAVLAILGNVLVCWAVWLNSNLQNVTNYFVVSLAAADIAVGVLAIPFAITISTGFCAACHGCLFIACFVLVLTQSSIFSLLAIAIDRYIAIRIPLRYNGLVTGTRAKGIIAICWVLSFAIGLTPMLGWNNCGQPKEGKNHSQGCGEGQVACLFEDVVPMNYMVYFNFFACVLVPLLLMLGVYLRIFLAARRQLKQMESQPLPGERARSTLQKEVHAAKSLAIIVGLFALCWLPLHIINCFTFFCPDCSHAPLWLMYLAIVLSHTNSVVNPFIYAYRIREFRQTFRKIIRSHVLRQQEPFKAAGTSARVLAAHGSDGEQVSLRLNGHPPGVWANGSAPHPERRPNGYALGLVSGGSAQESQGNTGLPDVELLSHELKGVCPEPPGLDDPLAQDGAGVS
# How it was run: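 Competition binding to striatal membranes from bovine or human brain, measuring displacement of the specific binding of the tritiated agonist [3H]CGS21680 (2-[[p-(2-carboxyethyl)phenyl]ethyl]amino-5'-N-ethylcarboxamidoadenosine). Affinity reported as Ki (nM) ± error.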
Compound,Ki [1] [µM],Ki [2] [nM],Ki [3] [µM],Ki [4] [nM]
O=C(NCc1ccccc1)c1cnc2nc(NCc3ccccc3)ccc2c1O,0.677,> 10000,–,–
O=C(NCc1ccccc1)c1cnc2ncccc2c1O,2.75,1170,–,–
Cc1ccc2c(N=[N+]=[N-])c(Cc3ccccc3)cnc2n1,3.34,3360,> 10,5360
O=C(NCc1ccccc1)c1cnc2nc(Cl)ccc2c1O,0.586,67,–,–
O=C(NCc1ccccc1)c1cnc2nc(NCCc3ccccc3)ccc2c1O,0.977,–,–,–
Cc1ccc(CNC(=O)c2cnc3nc(C)ccc3c2O)cc1,–,–,1.58,–
O=C(NCc1ccccc1)c1cnc2nc(N(CCO)CCO)ccc2c1O,> 10,> 10000,–,–
Cc1ccc2c(NN)c(Cc3ccccc3)cnc2n1,0.22,720,> 10,> 10000
Cc1ccc2c(NC3CCCCC3)c(Cc3ccccc3)cnc2n1,> 10,–,> 10,–
O=C(NCc1ccccc1)c1cnc2[nH]c(=O)ccc2c1O,> 10,–,–,–
CC(=O)Nc1ccc2c(O)c(C(=O)NCc3ccccc3)cnc2n1,> 10,6780,–,–
Cc1ccc2c(O)c(C(=O)NCc3ccc(NC(=O)c4ccccc4)cc3)cnc2n1,7.59,588,–,–
O=C(NCc1ccccc1)c1cnc2nc(Br)ccc2c1O,5.32,–,–,–
O=C(NCc1ccccc1)c1cnc2nc(NC3CCCCC3)ccc2c1O,> 10,–,–,–
Cc1ccc2c(Cl)c(Cc3ccccc3)cnc2n1,> 10,–,> 10,–
Cc1ccc2c(S)c(Cc3ccccc3)cnc2n1,6.33,–,–,–

# The next lines start with the values.
Ki [1] [µM],Ki [2] [nM],Ki [3] [µM],Ki [4] [nM],Compound
2.86,146,–,–,Cc1ccc2c(O)c(C(=O)NCc3ccc(N)cc3)cnc2n1
> 10,> 10000,–,–,Cc1ccc2c(O)c(C(=O)OCc3ccccc3)cnc2n1
0.28,–,0.63,–,Cc1ccc2c(O)c(C(=O)NCc3ccccc3)cnc2n1
0.122,57,–,–,CN(C)c1ccc2c(O)c(C(=O)NCc3ccccc3)cnc2n1
> 10,–,–,–,CC(=O)N(C(C)=O)c1ccc(CNC(=O)c2cnc3nc(C)ccc3c2O)cc1
1.63,99,–,–,Cc1ccc2c(O)c(C(=O)NCc3ccc([N+](=O)[O-])cc3)cnc2n1
6,390,5.6,360,Cc1ccc2c(O)c(C(=O)NC3CCC(C)CC3)cnc2n1 (configuration not stated)
> 10,–,> 10,–,Cc1ccc2c(O)c(C(=O)NN3CCN(C)CC3)cnc2n1
> 10,1430,> 10,640,Cc1ccc2c(O)c(C(=O)NCCC(C)C)cnc2n1
8.73,–,4.16,–,Cc1ccc2c(O)c(Cc3ccccc3Cl)cnc2n1
1.74,–,1.63,–,Cc1ccc2c(O)c(C(=O)NCc3ccc(Cl)cc3)cnc2n1
1.35,–,0.3,–,Cc1ccc2c(O)c(C(=O)NCc3ccco3)cnc2n1
4.49,540,6.24,500,Nc1ccc2c(O)c(C(=O)NCc3ccc(Cl)cc3)cnc2n1
0.97,–,0.63,–,Nc1ccc2c(O)c(C(=O)NCc3ccccc3)cnc2n1
1.77,–,1.65,–,Cc1ccc2c(O)c(C(=O)NCc3ccc(F)cc3)cnc2n1
> 10,740,4.37,2410,COc1ccc(CNC(=O)c2cnc3nc(C)ccc3c2O)cc1
> 10,> 10000,4.18,3330,Cc1ccc2c(O)c(Cc3ccccc3)cnc2n1
> 10,–,> 10,–,Cc1ccc2c(O)c(CC(=O)NC3CCCCC3)cnc2n1
> 10,> 10000,> 10,870,Cc1ccc2c(O)c(CC(=O)NCc3ccccc3)cnc2n1
0.68,140,0.73,150,Cc1ccc2c(O)c(C(=O)NCCc3ccccc3)cnc2n1
> 10,–,–,–,CCOC(=O)c1cnc2nc(C)ccc2c1O
> 10,–,> 10,–,Cc1ccc2c(O)c(C(=O)NC3CCCCC3)cnc2n1
> 10,8660,> 10,> 10000,Cc1ccc2c(O)c(C(=O)NN3CCOCC3)cnc2n1
0.418,–,0.717,–,Cc1ccc2c(O)c(C(=O)NC(C)c3ccccc3)cnc2n1 (configuration not stated)
